Measured values taken from ChEMBL document CHEMBL1153575, “Synthesis and in vitro anticancer activity of 2,4-azolidinedione-acetic acids derivatives” (2009).

Legend:
Format in all cases: functional
[1] = Growth inhibition of human Hs 578T cells after 48 hrs by sulforhodamine B assay; settings: for CC50: read-out: pLC50 (the source's name) (converted); for TGI: read-out: pTGI (converted)
Procedure, shortened: (§1)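 Five-concentration assay in about 60 human tumour lines, using 10-fold dilutions from 10^-4 to 10^-8 M with 48 h continuous exposure and an SRB protein endpoint. Percent growth at each level comes from time-zero, untreated-control and treated absorbances. GI50 is 50% lower net protein increase than control. Values beyond the tested range are given as greater or less than the extreme concentration.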

MCF7 [2] = experiment: Cytotoxicity against human MCF7 cells assessed as cell growth at 100 uM after 48 hrs by sulforhodamine B assay; settings: MCF7, 48 h, read-out: Activity
Procedure, shortened: (§2)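 Primary one-dose screen on a three-line panel (MCF7 breast, NCI-H460 lung, SF-268 CNS) at 10^-4 M. Cells were preincubated 24–48 h before a single addition of the agent, followed by 48 h incubation. Endpoint was SRB protein staining, reported as percent growth versus untreated controls.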

MDA-MB-231 = experiment: Growth inhibition of human MDA-MB-231 cells after 48 hrs by sulforhodamine B assay; settings: MDA-MB-231, 48 h; for TGI: read-out: pTGI (converted); procedure, shortened: as §1
A498 = experiment: Growth inhibition of human A498 cells after 48 hrs by sulforhodamine B assay; settings: A498, 48 h; procedure, shortened: as §1
NCI-H460 = experiment: Cytotoxicity against human NCI-H460 cells assessed as cell growth at 100 uM after 48 hrs by sulforhodamine B assay; settings: NCI-H460, 48 h, read-out: Activity; procedure, shortened: as §2
NCI-H23 = experiment: Growth inhibition of human NCI-H23 cells after 48 hrs by sulforhodamine B assay; settings: NCI-H23, 48 h; for TGI: read-out: pTGI (converted); procedure, shortened: as §1
SF-268 [3] = experiment: Cytotoxicity against human SF268 cells assessed as cell growth at 100 uM after 48 hrs by sulforhodamine B assay; settings: SF-268, 48 h, read-out: Activity; procedure, shortened: as §2
SR = experiment: Growth inhibition of human SR cells after 48 hrs by sulforhodamine B assay; settings: for TGI: read-out: pTGI (converted); procedure, shortened: as §1
CCRF-CEM = experiment: Growth inhibition of human CCRF-CEM cells after 48 hrs by sulforhodamine B assay; settings: for TGI: read-out: pTGI (converted); procedure, shortened: as §1
NCI-H226 = experiment: Growth inhibition of human NCI-H226 cells after 48 hrs by sulforhodamine B assay; settings: NCI-H226, 48 h; for CC50: read-out: pLC50 (the source's name) (converted); for TGI: read-out: pTGI (converted); procedure, shortened: as §1
SNB-75 = experiment: Growth inhibition of human SNB75 cells after 48 hrs by sulforhodamine B assay; settings: SNB-75, 48 h; procedure, shortened: as §1
SF-295 = experiment: Growth inhibition of human SF295 cells after 48 hrs by sulforhodamine B assay; settings: SF-295, 48 h; procedure, shortened: as §1
U-251 = experiment: Growth inhibition of human U251 cells after 48 hrs by sulforhodamine B assay; settings: U-251, 48 h; for TGI: read-out: pTGI (converted); procedure, shortened: as §1
[4] = Growth inhibition of human 786-O cells after 48 hrs by sulforhodamine B assay; settings: 786-0, 48 h; procedure, shortened: as §1
SK-OV-3 = experiment: Growth inhibition of human SKOV3 cells after 48 hrs by sulforhodamine B assay; settings: SK-OV-3, 48 h; for TGI: read-out: pTGI (converted); procedure, shortened: as §1
HOP-92 = experiment: Growth inhibition of human HOP92 cells after 48 hrs by sulforhodamine B assay; settings: HOP-92, 48 h; for TGI: read-out: pTGI (converted); procedure, shortened: as §1
MCF7 [5] = experiment: Growth inhibition of human MCF7 cells after 48 hrs by sulforhodamine B assay; settings: MCF7, 48 h; procedure, shortened: as §1
OVCAR-3 = experiment: Growth inhibition of human OVCAR-3 cells after 48 hrs by sulforhodamine B assay; settings: OVCAR-3, 48 h; procedure, shortened: as §1
HCT-116 = experiment: Growth inhibition of human HCT116 cells after 48 hrs by sulforhodamine B assay; settings: HCT-116, 48 h; procedure, shortened: as §1
MOLT-4 = experiment: Growth inhibition of human MOLT4 cells after 48 hrs by sulforhodamine B assay; settings: MOLT-4, 48 h; procedure, shortened: as §1
SN12C = experiment: Growth inhibition of human SN12C cells after 48 hrs by sulforhodamine B assay; procedure, shortened: as §1
SNB- = experiment: Growth inhibition of human SNB cells after 48 hrs by sulforhodamine B assay; procedure, shortened: as §1
RPMI-8226 = experiment: Growth inhibition of human RPMI8226 cells after 48 hrs by sulforhodamine B assay; settings: RPMI-8226, 48 h; procedure, shortened: as §1
PC-3 = experiment: Growth inhibition of human PC3 cells after 48 hrs by sulforhodamine B assay; settings: PC-3, 48 h; procedure, shortened: as §1
TK-10 = experiment: Growth inhibition of human TK10 cells after 48 hrs by sulforhodamine B assay; settings: TK-10, 48 h; procedure, shortened: as §1
SF-268 [6] = experiment: Growth inhibition of human SF268 cells after 48 hrs by sulforhodamine B assay; settings: SF-268, 48 h; procedure, shortened: as §1
HOP-62 = experiment: Growth inhibition of human HOP62 cells after 48 hrs by sulforhodamine B assay; settings: HOP-62, 48 h; procedure, shortened: as §1
LOX IMVI = experiment: Growth inhibition of human LOXIMVI cells after 48 hrs by sulforhodamine B assay; procedure, shortened: as §1
OVCAR-4 = experiment: Growth inhibition of human OVCAR4 cells after 48 hrs by sulforhodamine B assay; settings: OVCAR-4, 48 h; procedure, shortened: as §1
HL-60(TB) = experiment: Growth inhibition of human HL-60(TB) cells after 48 hrs by sulforhodamine B assay; settings: HL-60, 48 h
Procedure, shortened: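 Cells inoculated and preincubated 24–48 h in microtiter plates, then exposed continuously for 48 h to five 10-fold dilutions from 10^-4 to 10^-8 M. End point by sulforhodamine B protein staining, read spectrophotometrically against untreated controls and time-zero absorbance. Percent growth computed per concentration; GI50 taken where [(Ti−Tz)/(C−Tz)]×100 = 50, expressed as log molar value.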

SF-539 = experiment: Growth inhibition of human SF539 cells after 48 hrs by sulforhodamine B assay; settings: SF-539, 48 h; procedure, shortened: as §1
[7] = read-out: pLC50 (the source's name) (converted)

## O=C(CN1C(=O)N/C(=C\C=C\c2ccccc2)C1=O)Nc1ccc(Cl)cc1
[1]
  GI50: 21.9 µM
  CC50: > 100 µM
  TGI: 52.5 µM
MCF7 [2]
  growth at 100 µM: 7%
MDA-MB-231
  GI50: 26.3 µM
  LC50: > 100 µM
  TGI: > 100 µM
A498
  GI50: 17.8 µM
A498; [7]
  CC50: 77.6 µM
A498; read-out: pTGI (converted)
  TGI: 37.2 µM
NCI-H460
  growth at 100 µM: 17%
NCI-H23
  GI50: 31.6 µM
  LC50: > 100 µM
  TGI: > 100 µM
SF-268 [3]
  growth at 100 µM: 39%
SR
  GI50: 33.9 µM
  LC50: > 100 µM
  TGI: > 100 µM

## COc1ccc(/C=C2/NC(=O)N(CC(=O)Nc3cc(C(F)(F)F)ccc3Cl)C2=O)cc1
CCRF-CEM
  GI50: 21.9 µM
  LC50: > 100 µM
  TGI: > 100 µM
NCI-H226
  GI50: 26.3 µM
  CC50: > 100 µM
  TGI: > 100 µM
[1]
  GI50: 18.6 µM
  CC50: > 100 µM
  TGI: 91.2 µM
MDA-MB-231
  GI50: 15.8 µM
  LC50: > 100 µM
  TGI: > 100 µM
SNB-75
  GI50: 2.69 µM
SNB-75; [7]
  CC50: > 100 µM
SNB-75; read-out: pTGI (converted)
  TGI: 16.6 µM
SF-295
  GI50: 30.9 µM
SF-295; [7]
  CC50: > 100 µM
SF-295; read-out: pTGI
  TGI: > 100 µM
U-251
  GI50: 9.33 µM
  LC50: > 100 µM
  TGI: 63.1 µM
[4]
  GI50: 21.9 µM
[4]; [7]
  CC50: > 100 µM
[4]; read-out: pTGI (converted)
  TGI: > 100 µM
SK-OV-3
  GI50: 19.5 µM
  LC50: > 100 µM
  TGI: 81.3 µM
HOP-92
  GI50: 6.03 µM
  LC50: 69.2 µM
  TGI: 24 µM
SR
  GI50: 7.24 µM
  LC50: 49 µM
  TGI: 20 µM

## COc1ccc(/C=C2/NC(=O)N(CC(=O)Nc3cccc(C(F)(F)F)c3)C2=O)cc1
MCF7 [2]
  growth at 100 µM: 64%
MDA-MB-231
  GI50: 23.4 µM
  LC50: > 100 µM
  TGI: 58.9 µM
U-251
  GI50: 25.7 µM
  LC50: > 100 µM
  TGI: 69.2 µM
NCI-H460
  growth at 100 µM: 44%
MCF7 [5]
  GI50: 2.82 µM
MCF7 [5]; [7]
  CC50: > 100 µM
MCF7 [5]; read-out: pTGI
  TGI: > 100 µM
NCI-H23
  GI50: 26.3 µM
  LC50: > 100 µM
  TGI: 89.1 µM
SF-268 [3]
  growth at 100 µM: 65%
OVCAR-3
  GI50: 30.9 µM
OVCAR-3; [7]
  CC50: > 100 µM
OVCAR-3; read-out: pTGI (converted)
  TGI: 95.5 µM
HCT-116
  GI50: 30.2 µM
  LC50: > 100 µM
HCT-116; read-out: pTGI (converted)
  TGI: > 100 µM

## O=C(CN1C(=O)N/C(=C\c2ccc(Cl)cc2)C1=O)Nc1ccc(Cl)cc1
MOLT-4
  GI50: 11 µM
MOLT-4; [7]
  CC50: 72.4 µM
MOLT-4; read-out: pTGI (converted)
  TGI: 28.2 µM
SN12C
  GI50: 17 µM
  LC50: > 100 µM
SN12C; read-out: pTGI (converted)
  TGI: 47.9 µM
CCRF-CEM
  GI50: 14.8 µM
  LC50: 67.6 µM
  TGI: 31.6 µM
NCI-H226
  GI50: 15.8 µM
  CC50: > 100 µM
  TGI: 44.7 µM
[1]
  GI50: 10.7 µM
  CC50: > 100 µM
  TGI: 38 µM
MDA-MB-231
  GI50: 16.2 µM
  LC50: > 100 µM
  TGI: 42.7 µM
SNB-
  GI50: 13.2 µM
SNB-; [7]
  CC50: > 100 µM
SNB-; read-out: pTGI (converted)
  TGI: 36.3 µM
RPMI-8226
  GI50: 20.9 µM
  LC50: > 100 µM
RPMI-8226; read-out: pTGI (converted)
  TGI: 67.6 µM
U-251
  GI50: 14.8 µM
  LC50: 60.3 µM
  TGI: 29.5 µM
PC-3
  GI50: 18.6 µM
PC-3; [7]
  CC50: > 100 µM
PC-3; read-out: pTGI (converted)
  TGI: 46.8 µM
TK-10
  GI50: 17 µM
TK-10; [7]
  CC50: > 100 µM
TK-10; read-out: pTGI (converted)
  TGI: 42.7 µM
SF-268 [6]
  GI50: 10.5 µM
SF-268 [6]; [7]
  CC50: 85.1 µM
SF-268 [6]; read-out: pTGI (converted)
  TGI: 29.5 µM
HOP-62
  GI50: 15.1 µM
  LC50: > 100 µM
HOP-62; read-out: pTGI (converted)
  TGI: 43.7 µM
LOX IMVI
  GI50: 15.5 µM
LOX IMVI; [7]
  CC50: 66.1 µM
LOX IMVI; read-out: pTGI (converted)
  TGI: 32.4 µM
OVCAR-4
  GI50: 13.2 µM
OVCAR-4; [7]
  CC50: > 100 µM
OVCAR-4; read-out: pTGI (converted)
  TGI: 64.6 µM
SK-OV-3
  GI50: 19.5 µM
  LC50: > 100 µM
  TGI: 51.3 µM
HL-60(TB)
  GI50: 19.5 µM
HL-60(TB); [7]
  CC50: > 100 µM
HL-60(TB); read-out: pTGI (converted)
  TGI: 46.8 µM
HOP-92
  GI50: 17.4 µM
  LC50: > 100 µM
  TGI: 50.1 µM
SR
  GI50: 7.08 µM
  LC50: > 100 µM
  TGI: 67.6 µM
SF-539
  GI50: 16.6 µM
SF-539; [7]
  CC50: 89.1 µM
SF-539; read-out: pTGI (converted)
  TGI: 38.9 µM
